Test results from ChEMBL document CHEMBL4480360, “Design and characterization of a heterocyclic electrophilic fragment library for the discovery of cysteine-targeted covalent inhibitors” (Medchemcomm, 2019).

Tests used:
Format in all cases: physicochemical
[1] = Stability of the compound assessed as half life for degradation
[2] = Glutathione reactivity assessed as half life at 250 uM up to 72 hrs by HPLC-MS or NMR analysis; settings: gsh
Outline: (§1)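 Fragment 250 µM mixed with 5 mM glutathione in PBS pH 7.4 containing 5% acetonitrile, with 100 µM indoprofen as internal standard. For fragments not detectable at 250 µM, levels were reversed (5 mM fragment, 250 µM GSH). Internal-standard-corrected AUCs were fitted by OLS linear regression. k_GSH = k_eff − k_deg, and t1/2 = ln2/k_GSH.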

[3] = Glutathione reactivity assessed as thiol reactivity rate constant at 250 uM up to 72 hrs by HPLC-MS or NMR analysis; set-up: unit not given beside the values; outline: as §1

SMILES | half-life [1] [h] | t1/2 [2] [h] | K [3]
C#CCn1ccnc1 | > 1 | 48 | 0.0144
Ic1nccs1 | > 1 | 0.9 | 0.7872
Ic1ncc[nH]1 | > 1 | 6 | 0.116
N#Cc1ccncc1 [ISONICOTINONITRILE] | > 1 | 0.8 | 0.8837
Ic1ncco1 | > 1 | – | 6.0573
N#Cc1cccnc1 | > 1 | 41 | 0.0176
N#Cc1cnccn1 | > 1 | 22.5 | 0.0314
Brc1cncs1 | > 1 | 63 | 0.011
